Measured values taken from ChEMBL document CHEMBL1255395, “Laninamivir prodrug CS-8958, a long-acting neuraminidase inhibitor, shows superior anti-influenza virus activity after a single administration” (Antimicrob Agents Chemother, 2010).
Calls of active or inactive are those of the source. The rule behind the calls is not given here.

What was measured:
Assay type in all cases: functional, organism-based
Influenza A virus [1] = assay: Antimicrobial activity against H274Y mutant oseltamivir-resistant influenza A virus (A/Yokohama/67/2006 (H1N1)) clone 11 infected in BALB/c mouse assessed as reduction in viral titer in lung at 0.080 mg/kg, itn administered 13 hrs post infection measured after 61 hrs post infection; design: dose 0.08 mg/kg
In short: (§1)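 Female BALB/c mice (5–6 weeks) infected intranasally with clone 11, then given a single intranasal dose in saline at 13 hpi. Lungs from 3 mice per time point were homogenized in PBS with 0.4% BSA and centrifuged at 2,200 × g. Supernatants were titrated by MDCK plaque assay (agar overlay with 1 μg/ml trypsin, 2 days, crystal violet). Reported as log10 PFU/lungs, mean ± SD; detection limit 2.4.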

Influenza A virus [2] = assay: Antimicrobial activity against H274Y mutant oseltamivir-resistant influenza A virus (A/Yokohama/67/2006 (H1N1)) clone 11 infected in BALB/c mouse assessed as reduction in viral titer in lung at 0.080 mg/kg, itn administered 13 hrs post infection measured after 37 hrs post infection; design: dose 0.08 mg/kg; in short: as §1
Influenza A virus [3] = assay: Antimicrobial activity against H274Y mutant oseltamivir-resistant influenza A virus (A/Yokohama/67/2006 (H1N1)) clone 11 infected in BALB/c mouse assessed as reduction in viral titer in lung at 0.080 mg/kg, itn administered 13 hrs post infection measured after 85 hrs post infection; design: dose 0.08 mg/kg; in short: as §1
Influenza A virus [4] = assay: Antimicrobial activity against H274Y mutant oseltamivir-resistant influenza A virus (A/Yokohama/67/2006 (H1N1)) clone 11 infected in BALB/c mouse assessed as reduction in viral titer in lung at 1.0 mg/kg, po administered 13 hrs post infection, qd measured after 37 hrs post infection; design: dose 1 mg/kg
Influenza A virus [5] = assay: Antimicrobial activity against H274Y mutant oseltamivir-resistant influenza A virus (A/Yokohama/67/2006 (H1N1)) clone 11 infected in BALB/c mouse assessed as reduction in viral titer in lung at 1.0 mg/kg, po administered 13 hrs post infection, qd measured after 61 hrs post infection; design: dose 1 mg/kg
Influenza A virus [6] = assay: Antimicrobial activity against H274Y mutant oseltamivir-resistant influenza A virus (A/Yokohama/67/2006 (H1N1)) clone 11 infected in BALB/c mouse assessed as reduction in viral titer in lung at 1.0 mg/kg, po administered 13 hrs post infection, qd measured after 85 hrs post infection; design: dose 1 mg/kg
Influenza A virus [7] = assay: Antimicrobial activity against H274Y mutant oseltamivir-resistant influenza A virus (A/Yokohama/67/2006 (H1N1)) clone 11 infected in BALB/c mouse assessed as reduction in viral titer in lung at 10 mg/kg, po administered 13 hrs post infection, qd measured after 37 hrs post infection; design: dose 10 mg/kg
Influenza A virus [8] = assay: Antimicrobial activity against H274Y mutant oseltamivir-resistant influenza A virus (A/Yokohama/67/2006 (H1N1)) clone 11 infected in BALB/c mouse assessed as reduction in viral titer in lung at 10 mg/kg, po administered 13 hrs post infection, qd measured after 61 hrs post infection; design: dose 10 mg/kg
Influenza A virus [9] = assay: Antimicrobial activity against H274Y mutant oseltamivir-resistant influenza A virus (A/Yokohama/67/2006 (H1N1)) clone 11 infected in BALB/c mouse assessed as reduction in viral titer in lung at 10 mg/kg, po administered 13 hrs post infection, qd measured after 85 hrs post infection; design: dose 10 mg/kg

Row | Structure (SMILES) | Activity (Influenza A virus [1]) | Activity (Influenza A virus [2]) | Activity (Influenza A virus [3]) | Activity (Influenza A virus [4]) | Activity (Influenza A virus [5]) | Activity (Influenza A virus [6]) | Activity (Influenza A virus [7]) | Activity (Influenza A virus [8]) | Activity (Influenza A virus [9])
1 | CCCCCCCC(=O)OC[C@@H](O)[C@@H](OC)[C@@H]1OC(C(=O)O)=C[C@H](NC(=N)N)[C@H]1NC(C)=O [LANINAMIVIR OCTANOATE] | Active | Active | Active | – | – | – | – | – | –
2 | CCOC(=O)C1=C[C@@H](OC(CC)CC)[C@H](NC(C)=O)[C@@H](N)C1.O=P(O)(O)O [OSELTAMIVIR PHOSPHATE] | – | – | – | inactive | inactive | inactive | inactive | inactive | inactive
